From ChEMBL document CHEMBL1152570, “Discovery of a series of acrylic acids and their derivatives as chemical leads for selective EP3 receptor antagonists” (Bioorg Med Chem, 2009)

What was measured:
[1] = biological target: Prostaglandin E2 receptor EP4 subtype (Mus musculus, UniProt P32240); test: Displacement of [3H]PGE2 from mouse EP4 receptor expressed in CHO cells by liquid scintillation counting; assay type: cell-based
Outline: (§1)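 Mouse EP3α and EP4 CHO membrane binding: 2.5 nM [3H]PGE2 with graded test compound in pH 6.0 KH2PO4-KOH buffer (1 mM EDTA, 10 mM MgCl2, 0.1 mM NaCl), 60 min at 25 °C. Bound ligand collected on GF/B filters, washed with cold buffer, counted by liquid scintillation. Excess unlabeled PGE2 gave nonspecific binding. Ki derived from regression IC50, [L] and Kd.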

[2] = biological target: Prostaglandin E2 receptor EP2 subtype (Mus musculus, UniProt Q62053); test: Displacement of [3H]PGE2 from mouse EP2 receptor expressed in CHO cells by liquid scintillation counting; assay type: cell-based
Outline: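 Membranes from CHO cells stably expressing the receptor, incubated with 2.5 nM [3H]PGE2 plus test compound over a concentration range. Buffer: 10 mM KH2PO4-KOH, 1 mM EDTA, 10 mM MgCl2, 0.1 mM NaCl, pH 6.0. Run at 25 °C for 60 min. Stopped by GF/B filtration with ice-cold buffer wash, then scintillation counted. Excess unlabeled PGE2 defined nonspecific binding. IC50 taken from the regression curve; Ki = IC50/(1+[L]/Kd).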

[3] = biological target: T1, Prostaglandin E2 receptor EP3 subtype (Mus musculus, UniProt P30557); test: Displacement of [3H]PGE2 from mouse EP3 receptor expressed in CHO cells by liquid scintillation counting; assay type: cell-based; outline: as §1
T1 sequence (P30557 whole entry): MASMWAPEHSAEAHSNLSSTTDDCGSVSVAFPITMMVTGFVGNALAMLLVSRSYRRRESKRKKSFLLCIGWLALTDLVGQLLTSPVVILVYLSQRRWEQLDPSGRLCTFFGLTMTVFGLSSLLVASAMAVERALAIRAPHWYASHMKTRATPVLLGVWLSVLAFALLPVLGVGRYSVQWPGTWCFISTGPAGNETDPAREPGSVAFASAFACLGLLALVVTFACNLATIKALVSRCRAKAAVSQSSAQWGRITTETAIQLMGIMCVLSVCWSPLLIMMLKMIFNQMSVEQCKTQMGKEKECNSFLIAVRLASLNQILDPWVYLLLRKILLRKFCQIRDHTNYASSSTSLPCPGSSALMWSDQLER

[4] = biological target: T2, Prostaglandin E2 receptor EP1 subtype (Mus musculus, UniProt P35375); test: Displacement of [3H]PGE2 from mouse EP1 receptor expressed in CHO cells by liquid scintillation counting; assay type: cell-based
T2 sequence (P35375 whole entry): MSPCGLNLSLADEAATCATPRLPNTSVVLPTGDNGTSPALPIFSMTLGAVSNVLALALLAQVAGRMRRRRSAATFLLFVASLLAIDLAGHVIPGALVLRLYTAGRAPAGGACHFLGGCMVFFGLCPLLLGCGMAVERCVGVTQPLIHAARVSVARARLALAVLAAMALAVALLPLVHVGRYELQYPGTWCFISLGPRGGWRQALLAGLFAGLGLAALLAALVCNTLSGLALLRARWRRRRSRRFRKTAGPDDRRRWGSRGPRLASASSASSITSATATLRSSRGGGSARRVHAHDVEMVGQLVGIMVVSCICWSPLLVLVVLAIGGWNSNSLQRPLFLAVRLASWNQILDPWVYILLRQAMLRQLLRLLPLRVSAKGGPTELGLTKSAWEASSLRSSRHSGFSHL
Outline: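 Membranes from CHO cells stably expressing mEP1, incubated with 2.5 nM [3H]PGE2 and varied test compound concentrations. Buffer: 10 mM KH2PO4-KOH, 1 mM EDTA, 10 mM MgCl2, 0.1 mM NaCl, pH 6.0. Run at 25 °C for 20 min. Filtered on GF/B and washed ice-cold before scintillation counting. Nonspecific binding measured with excess cold PGE2. IC50 from regression; Ki via the Cheng–Prusoff form.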

[5] = biological target: T1, Prostaglandin E2 receptor EP3 subtype; test: Antagonist activity at mouse EP3alpha receptor expressed in CHo cells assessed as inhibition of PGE2-stimulated intracellular calcium concentration; assay type: functional, cell-based
Outline: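 CHO cells expressing mEP3α were plated at 1×10^4 cells/well and grown 2 days in 10% FBS/αMEM at 37 °C, 5% CO2. Cells were loaded 1 h with 5 µM Fura-2/AM, 20 µM indomethacin and 2.5 mM probenecid. Assay buffer was HBSS with 0.1% BSA, 2 µM indomethacin, 2.5 mM probenecid and 10 mM HEPES, with 1 h dark equilibration at room temperature. Test compound was added with 10 nM PGE2; fluorescence read at 340/380 nm excitation, 500 nm emission. IC50 from percent inhibition of the PGE2 Ca2+ peak.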

Cytochrome P450 2D6 = Cytochrome P450 2D6 (Homo sapiens, UniProt P10635); test: Inhibition of CYP2D6; assay type: ADME
Cytochrome P450 1A2 = biological target: T3, Cytochrome P450 1A2 (Homo sapiens, UniProt P05177); test: Inhibition of CYP1A2; assay type: ADME
T3 sequence (P05177 whole entry): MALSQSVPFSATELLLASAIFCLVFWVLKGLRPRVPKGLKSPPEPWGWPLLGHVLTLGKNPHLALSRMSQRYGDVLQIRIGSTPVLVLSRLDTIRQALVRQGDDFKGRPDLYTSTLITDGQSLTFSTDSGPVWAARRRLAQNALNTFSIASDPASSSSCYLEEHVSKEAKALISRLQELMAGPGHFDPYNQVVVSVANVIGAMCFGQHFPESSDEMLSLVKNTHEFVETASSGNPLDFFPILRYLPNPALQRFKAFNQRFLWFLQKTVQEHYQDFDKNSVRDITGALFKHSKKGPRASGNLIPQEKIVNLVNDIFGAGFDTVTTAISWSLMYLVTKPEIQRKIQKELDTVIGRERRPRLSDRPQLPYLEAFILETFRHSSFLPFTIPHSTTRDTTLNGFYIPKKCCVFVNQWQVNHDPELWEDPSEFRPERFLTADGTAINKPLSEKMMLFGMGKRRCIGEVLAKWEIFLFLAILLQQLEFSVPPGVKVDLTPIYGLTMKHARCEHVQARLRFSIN

Cytochrome P450 3A4 = Cytochrome P450 3A4 (Homo sapiens, UniProt P08684); test: Inhibition of CYP3A4; assay type: ADME
Cytochrome P450 2C9 = Cytochrome P450 2C9 (Homo sapiens, UniProt P11712); test: Inhibition of CYP2C9; assay type: ADME
Cytochrome P450 2C19 = Cytochrome P450 2C19 (Homo sapiens, UniProt P33261); test: Inhibition of CYP2C19; assay type: ADME
Liver microsomes [6] = test: Metabolic stability in rat liver microsomes; assay type: ADME, Microsome
Outline: (§2)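 Human or rat liver microsomes incubated with compound for 15 min at 37 °C; result expressed as percent of intact compound remaining.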

[7] = AUC (0 to 4 hrs) in rat at 10 mg/kg, po; assay type: ADME, organism-based; set-up: time < 4 hr, dose 10 mg/kg, route oral; details: plasma
Outline: (§3)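 Rats dosed orally at 10 mg/kg; compound given as the sodium salt where specified.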

Liver microsomes [8] = test: Metabolic stability in human liver microsomes; assay type: ADME, Microsome; outline: as §2
[9] = Cmax in rat at 10 mg/kg, po; assay type: ADME, organism-based; set-up: dose 10 mg/kg, route oral; details: in vivo; outline: as §3
[10] = Half life in rat at 10 mg/kg, iv and 10 mg/kg, po; assay type: ADME, organism-based; details: in vivo
Outline: (§4)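 Rats dosed at 10 mg/kg iv and 10 mg/kg po, compound given as the sodium salt.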

[11] = Volume of distribution at steady state in rat at 10 mg/kg, iv and 10 mg/kg, po; assay type: ADME, organism-based; details: in vivo, read-out: Vdss; outline: as §4
[12] = Oral bioavailability in rat at 10 mg/kg; assay type: ADME, organism-based; details: in vivo; outline: as §3
[13] = Total clearance in rat at 10 mg/kg, iv and 10 mg/kg, po; assay type: ADME, organism-based; details: in vivo; outline: as §4

Chain of Cytochrome P450 2D6 (P10635 whole entry): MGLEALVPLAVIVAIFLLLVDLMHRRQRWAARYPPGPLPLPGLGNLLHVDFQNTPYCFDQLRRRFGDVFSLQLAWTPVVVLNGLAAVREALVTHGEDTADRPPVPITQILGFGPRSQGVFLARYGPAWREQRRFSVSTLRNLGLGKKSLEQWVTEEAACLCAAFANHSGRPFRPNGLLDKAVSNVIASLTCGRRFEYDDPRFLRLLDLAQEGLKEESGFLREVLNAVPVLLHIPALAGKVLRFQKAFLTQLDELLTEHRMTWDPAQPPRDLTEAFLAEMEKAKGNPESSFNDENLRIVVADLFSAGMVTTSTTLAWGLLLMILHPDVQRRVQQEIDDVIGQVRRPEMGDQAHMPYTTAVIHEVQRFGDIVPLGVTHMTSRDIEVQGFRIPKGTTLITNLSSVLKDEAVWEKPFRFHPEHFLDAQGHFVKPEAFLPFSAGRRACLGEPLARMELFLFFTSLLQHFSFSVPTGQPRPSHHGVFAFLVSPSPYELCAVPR
Chain of Prostaglandin E2 receptor EP2 subtype (Q62053 whole entry): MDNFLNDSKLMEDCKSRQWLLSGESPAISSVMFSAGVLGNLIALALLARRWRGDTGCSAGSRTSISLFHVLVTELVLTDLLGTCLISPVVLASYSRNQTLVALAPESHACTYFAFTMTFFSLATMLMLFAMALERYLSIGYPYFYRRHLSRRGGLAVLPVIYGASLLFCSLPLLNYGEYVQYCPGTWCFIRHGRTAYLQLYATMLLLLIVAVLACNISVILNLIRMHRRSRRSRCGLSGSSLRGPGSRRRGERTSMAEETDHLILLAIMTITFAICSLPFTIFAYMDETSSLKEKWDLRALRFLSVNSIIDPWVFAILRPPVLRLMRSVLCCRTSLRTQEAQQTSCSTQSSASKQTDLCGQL
Chain of Cytochrome P450 3A4 (P08684 whole entry): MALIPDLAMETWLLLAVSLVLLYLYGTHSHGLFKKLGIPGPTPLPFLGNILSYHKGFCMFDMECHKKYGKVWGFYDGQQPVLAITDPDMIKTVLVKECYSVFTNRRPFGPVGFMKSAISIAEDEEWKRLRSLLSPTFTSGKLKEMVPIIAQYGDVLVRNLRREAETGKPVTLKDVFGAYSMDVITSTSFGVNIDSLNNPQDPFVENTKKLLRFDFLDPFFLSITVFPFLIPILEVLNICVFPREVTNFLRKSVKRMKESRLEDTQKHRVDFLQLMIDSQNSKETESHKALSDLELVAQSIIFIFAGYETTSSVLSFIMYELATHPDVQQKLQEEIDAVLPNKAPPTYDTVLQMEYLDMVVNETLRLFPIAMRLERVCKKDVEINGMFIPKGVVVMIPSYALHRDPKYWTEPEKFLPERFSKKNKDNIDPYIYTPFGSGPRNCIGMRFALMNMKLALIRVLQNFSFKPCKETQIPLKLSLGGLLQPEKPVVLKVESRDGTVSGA
Chain of Prostaglandin E2 receptor EP4 subtype (P32240 whole entry): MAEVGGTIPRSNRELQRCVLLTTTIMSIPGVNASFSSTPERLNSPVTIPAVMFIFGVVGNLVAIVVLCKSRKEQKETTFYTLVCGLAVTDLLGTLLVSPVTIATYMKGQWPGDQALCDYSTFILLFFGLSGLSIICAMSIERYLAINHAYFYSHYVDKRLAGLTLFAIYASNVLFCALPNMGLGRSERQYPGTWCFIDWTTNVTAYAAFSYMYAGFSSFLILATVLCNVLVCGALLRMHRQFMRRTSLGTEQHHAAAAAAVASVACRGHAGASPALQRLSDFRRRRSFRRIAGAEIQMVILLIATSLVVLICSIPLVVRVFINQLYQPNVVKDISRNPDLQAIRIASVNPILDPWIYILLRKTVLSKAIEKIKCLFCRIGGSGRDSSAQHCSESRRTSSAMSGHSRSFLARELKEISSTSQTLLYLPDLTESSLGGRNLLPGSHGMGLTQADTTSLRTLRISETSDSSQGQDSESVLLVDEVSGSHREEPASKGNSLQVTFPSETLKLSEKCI
Chain of Cytochrome P450 2C19 (P33261 whole entry): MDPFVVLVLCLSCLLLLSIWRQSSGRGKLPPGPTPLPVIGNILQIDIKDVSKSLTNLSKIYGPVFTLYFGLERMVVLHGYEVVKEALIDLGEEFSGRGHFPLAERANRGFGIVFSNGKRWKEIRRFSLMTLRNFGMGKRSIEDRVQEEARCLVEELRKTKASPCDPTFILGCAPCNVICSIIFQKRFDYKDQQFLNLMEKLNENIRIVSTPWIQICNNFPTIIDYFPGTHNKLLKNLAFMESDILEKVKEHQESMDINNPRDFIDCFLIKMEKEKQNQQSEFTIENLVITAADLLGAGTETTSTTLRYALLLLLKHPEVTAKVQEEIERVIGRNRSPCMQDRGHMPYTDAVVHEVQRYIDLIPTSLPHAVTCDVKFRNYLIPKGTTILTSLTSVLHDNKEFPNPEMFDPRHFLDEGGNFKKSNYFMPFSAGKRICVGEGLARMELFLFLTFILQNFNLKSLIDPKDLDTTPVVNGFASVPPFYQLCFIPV
Chain of Cytochrome P450 2C9 (P11712 whole entry): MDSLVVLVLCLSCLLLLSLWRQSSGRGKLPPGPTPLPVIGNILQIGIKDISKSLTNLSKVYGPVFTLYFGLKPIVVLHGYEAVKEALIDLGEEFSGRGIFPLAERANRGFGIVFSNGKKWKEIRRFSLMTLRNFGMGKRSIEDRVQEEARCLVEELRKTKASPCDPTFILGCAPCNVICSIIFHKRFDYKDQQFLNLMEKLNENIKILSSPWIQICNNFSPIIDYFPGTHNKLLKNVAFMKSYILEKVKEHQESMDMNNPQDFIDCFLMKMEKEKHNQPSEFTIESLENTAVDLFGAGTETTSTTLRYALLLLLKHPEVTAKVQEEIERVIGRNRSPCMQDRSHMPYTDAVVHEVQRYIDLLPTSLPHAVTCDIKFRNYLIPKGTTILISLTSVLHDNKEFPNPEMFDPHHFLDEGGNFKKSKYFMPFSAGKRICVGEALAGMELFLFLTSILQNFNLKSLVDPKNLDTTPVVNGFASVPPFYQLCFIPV

Compound	Ki [1] [µM]	Ki [2] [µM]	Ki [3] [µM]	Ki [4] [µM]	IC50 [5] [µM]	also measured
COc1ccc(/C=C/C(=O)O)c(OCCC2(C)CCc3c(C)c(O)c(C)c(C)c3O2)c1 (configuration not stated)	0.92	6.8	> 10	> 10	> 10	–
Cc1ccc(/C=C/C(=O)O)c(OCCC2(C)CCc3c(C)c(O)c(C)c(C)c3O2)c1 (configuration not stated)	2.2	5.7	0.94	> 10	3.1	–
O=C(O)CCc1ccc(Cn2cccn2)cc1OCCc1ccc2ccccc2c1	1.1	2.8	0.012	7.1	0.022	IC50 (Cytochrome P450 2D6): > 30 µM; IC50 (Cytochrome P450 1A2): > 30 µM; IC50 (Cytochrome P450 3A4): > 30 µM; IC50 (Cytochrome P450 2C9): 30 µM; IC50 (Cytochrome P450 2C19): > 30 µM
O=C(O)CCCc1ccc(Cn2cccn2)cc1OCCc1ccc2ccccc2c1	1.4	1.8	0.039	4	0.46	–
O=C([O-])/C=C/c1ccc(Cn2cccn2)cc1OCCc1ccc2ccccc2c1.[Na+]	–	–	–	–	–	Stability (Liver microsomes [6]): 72%; AUC(0-t) at 4 h [7]: 1360 ng·h/mL; Stability (Liver microsomes [8]): 100%; Cmax [9]: 943 ng/mL
O=C([O-])CCc1ccc(Cn2cccn2)cc1OCCc1ccc2ccccc2c1.[Na+]	–	–	–	–	–	Stability (Liver microsomes [6]): 73%; half-life [10]: 2.93 h; AUC(0-t) at 4 h [7]: 22900 ng·h/mL; Stability (Liver microsomes [8]): 100%; Vd [11]: 0.538 L/kg; Cmax [9]: 8320 ng/mL; bioavailability [12]: 53%; clearance [13]: 2.77 mL/min/kg
O=C(O)/C=C/c1ccc(Cn2ccnc2)cc1OCCc1cc2ccccc2o1	4.3	> 10	0.044	> 10	0.33	–
Cc1c(C)c2c(c(C)c1O)CCC(C)(CCOc1ccccc1/C=C/C(=O)O)O2 (configuration not stated)	2.6	1.2	0.53	> 10	4.8	–
Cc1c(C)c2c(c(C)c1O)CCC(C)(CCOc1cc(Cn3ccnc3)ccc1/C=C/C(=O)O)O2 (configuration not stated)	> 10	> 10	0.063	> 10	0.6	–
O=C(O)COCc1ccc(Cn2cccn2)cc1OCCc1ccc2ccccc2c1	> 10	1.3	0.21	> 10	0.54	–

Further lines, with some results ahead:

Ki [1] [µM]	Ki [2] [µM]	Ki [3] [µM]	Ki [4] [µM]	IC50 [5] [µM]	Compound	also measured
> 10	> 10	0.28	> 10	3	O=C(O)/C=C/c1ccc(Cn2ccnc2)cc1OCCCOc1ccccc1	–
2.9	> 10	0.099	> 10	1.2	O=C(O)C#Cc1ccc(Cn2cccn2)cc1OCCc1ccc2ccccc2c1	–
2.6	9.2	0.13	> 10	0.14	O=C(O)/C=C/c1ccc(COc2ccccc2)cc1OCCc1ccc2ccccc2c1	–
> 10	1.2	0.85	> 10	1.5	O=C(O)/C=C/c1ccc(OCc2ccccc2)cc1OCCc1ccc2ccccc2c1	–
> 10	> 10	0.26	> 10	2.6	O=C(O)COc1ccc(Cn2cccn2)cc1OCCc1ccc2ccccc2c1	–
2.1	> 10	0.13	> 10	0.4	O=C(O)/C=C/c1ccc(Cc2ccccc2)cc1OCCc1ccc2ccccc2c1	–
> 10	> 10	0.22	> 10	3.5	O=C(O)/C=C/c1ccc(Cn2ccnc2)cc1OCCCCOc1ccccc1	–
2.2	> 10	0.016	> 10	0.05	O=C(O)/C=C/c1ccc(Cn2ccnc2)cc1OCCc1ccc2ccccc2c1	IC50 (Cytochrome P450 2D6): 4.4 µM; IC50 (Cytochrome P450 1A2): < 1 µM; IC50 (Cytochrome P450 3A4): < 1 µM; IC50 (Cytochrome P450 2C9): < 1 µM; IC50 (Cytochrome P450 2C19): < 1 µM
2.2	2.1	0.15	> 10	0.15	O=C(O)/C=C/c1ccc(Cc2cccs2)cc1OCCc1ccc2ccccc2c1	–
2.3	5.9	0.11	6.4	0.58	O=C(O)/C=C/c1ccc(CN2CCCC2=O)cc1OCCc1ccc2ccccc2c1	–
0.67	3.3	0.012	2.9	0.073	O=C(O)/C=C/c1ccc(Cn2cccn2)cc1OCCc1ccc2ccccc2c1	IC50 (Cytochrome P450 2D6): > 30 µM; IC50 (Cytochrome P450 1A2): > 30 µM; IC50 (Cytochrome P450 3A4): > 30 µM; IC50 (Cytochrome P450 2C9): 12.8 µM; IC50 (Cytochrome P450 2C19): 30 µM
